# RAD54 branch = RAD54 (human) branch migration inhibition; inhibition, % at 10.4 µM; RAD54 Holliday junction branch migration, FAM/BHQ fluorescence; Q92698; hit rate 0.14% among 360,000;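 active = mean normalized replicate activity at least 40 and at least half of replicates scoring 40 or more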;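 also: 0% = median of neutral control wells and 100% = median of positive control wells; inhibitors cause a drop in the FAM fluorescence signal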
# S100A4 MyoIIA = blocks human S100A4 binding to myosin IIA peptide. hit rate 0.14% among 360,000. inhibition, % at 10.7 µM. S100A4/TAMRA-MyoIIA peptide fluorescence polarization. P26447;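 active = mean inhibition of at least 70% across replicates, with every replicate also reaching that level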
#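 Test system: S100A4 monomer protein. Medium: HEPES buffer with Ca2+, pH 7.2. Reagent: fluorescent myosin IIA peptide, 5 nM. Compound dosing: single-point compound testing. Timing: 5 min between mix addition and reading. Benchmarks: DMSO neutral and TFP positive wells.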
# GSIS activator = GLuc luminescence reporter in INS-1E cells, primary screen for activators of glucose-dependent secretion of insulin | INS-1E GLuc reporter insulin secretion, 2-3 h | activation, % at 16.6 µM | hit rate 0.61% among 370,000;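 active = lowest replicate activation of at least 40%, so every replicate reaches that level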;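 also: 0% = median of neutral control wells and 100% = median of IBMX positive control wells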
# RAD52 inh = inhibitors of human RAD52 DNA annealing. AID 651710. inhibition, % at 18.7 µM. recombinant RAD52 DNA annealing, FRET fluorescence. hit rate 0.46% among 360,000;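 active = every replicate showing at least 50% inhibition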
# AF4-AF9 inh = inhibitors of human MLL-AF4/AF9 interaction; P42568; inhibition, % at 10 µM; AID 651704; hit rate 0.47% among 350,000; AlphaScreen, biotin-AF4 peptide binding to FLAG-AF9;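 active = every replicate reaching a set inhibition limit, whatever the replicate mean, cut at about 25% in these data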;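 also: 0% = plate neutral control median and 100% = total signal loss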
# Target sequence (P42568 whole entry, looked up): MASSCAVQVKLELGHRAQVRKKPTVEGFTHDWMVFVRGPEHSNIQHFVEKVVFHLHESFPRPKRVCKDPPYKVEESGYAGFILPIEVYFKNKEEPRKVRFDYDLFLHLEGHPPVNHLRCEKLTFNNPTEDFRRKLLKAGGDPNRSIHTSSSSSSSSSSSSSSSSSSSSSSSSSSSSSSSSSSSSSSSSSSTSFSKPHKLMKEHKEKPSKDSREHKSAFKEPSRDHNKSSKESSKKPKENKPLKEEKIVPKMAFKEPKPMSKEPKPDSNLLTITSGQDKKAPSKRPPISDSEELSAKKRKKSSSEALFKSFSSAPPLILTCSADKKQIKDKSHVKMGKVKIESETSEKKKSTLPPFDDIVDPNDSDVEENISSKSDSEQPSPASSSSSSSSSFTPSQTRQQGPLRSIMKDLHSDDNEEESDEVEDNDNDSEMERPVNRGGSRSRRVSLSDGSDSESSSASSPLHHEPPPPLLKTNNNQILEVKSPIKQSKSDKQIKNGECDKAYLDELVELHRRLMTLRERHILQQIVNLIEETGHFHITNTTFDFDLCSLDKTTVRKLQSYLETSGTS
# Numbers without * were called inactive; i = inactive; ? = inconclusive; . = no result given. Only some compounds are listed: those with a hit (about 1.3% of all), similar ones and a draw of the others.
SMILES,RAD54 branch,S100A4 MyoIIA,GSIS activator,RAD52 inh,AF4-AF9 inh
COc1ccc(CNC(=O)CCS(=O)(=O)c2ccc3c(c2)NC(=O)CS3)cc1,-7,-4,145*,-19,-5
Cc1ccccc1OCc1n(CC(=O)OC2CC(C)CCC2C(C)C)c2ccccc2[n+]1C (centres undefined),.,-11,77*,43,23
Cc1cc(C)cc(N(C(=O)C(F)(F)F)C(C(=O)NC2CCCCC2)c2cccs2)c1 (centres undefined),-4,.,47*,.,.
Cc1ccccc1-c1cc2nc(NCCCN(C)C)n(C)c(=O)c2s1,12,-7,-8,25,?
COc1ccc2c3c(n(C)c2c1)[C@@H](CO)N(Cc1ccccc1F)CC31CN(CC2CC2)C1,.,.,-20,.,.
CC1CCC(C(C)C)C(OC(=O)Cn2c(-c3ccc(Br)cc3)[n+](C)c3ccccc32)C1 (centres undefined),27,0,275*,34,14
Cc1cc(C)nc(NC(N)=NCCc2c[nH]c3ccccc23)n1,-2,48,45*,30,9
CCn1c(SCC(=O)Nc2ccc3c(c2)oc2ccccc23)nnc1-c1ccc(N)cc1,-8,.,73*,.,.
CCC(=O)Nc1ccc2c(c1)C(=O)N(C)[C@@H]1CC[C@@H](CC(=O)NC3CCCC3)O[C@@H]1CO2,-1,-4,3,0,-4
CCCCCc1c(-c2ccccc2F)ncn1CCc1ccccc1OC,.,-4,20,25,3
Nc1cnccc1C(=O)O,-41,80*,-2,i,-7
CNC[C@@H]1Oc2ccc(NC(=O)Nc3cccc4ccccc34)cc2C(=O)N([C@H](C)CO)C[C@@H]1C,15,137*,21,0,3
CC[N+]1=C(C)C(C)(C)c2cc(C)ccc21,-51,182*,-43,-47,-84
COc1ccc(-c2cccc(C(=O)Nc3ccc(OC)c(OC)c3)c2)cc1,-5,.,.,.,.
Oc1cc(-c2cccnc2)cc2cccnc12,10,0,32,-13,26*
COc1ccc(Nc2nc(NCc3cccs3)nc3ccsc23)cc1OC,-1,-1,48*,10,14
Cn1c(=O)c2sccc2n2c(CCCC(=O)N3CCN(c4ccccn4)CC3)nnc12,-5,111*,17,-42,2
CCC(C)c1ccccc1OCCCN(C)Cc1ccccc1 (centres undefined),4,-8,192*,0,6
CCC(=O)Nc1ccc2c(c1)OC[C@@H](C)N(Cc1cncnc1)C[C@@H](C)[C@@H](OC)CN(C)C2=O,1,3,5,8,-2
OC(COc1ccccc1)CN1CCN(CC(O)COc2ccccc2)CC1 (centres undefined),.,-4,3,-13,3
COc1ccc(CNCC(O)COc2ccc(C(C)(C)c3ccccc3)cc2)cc1 (centres undefined),.,-5,73*,34,7
O=C(CCN1CCCCC1)NCC[C@@H]1CC[C@@H](NC(=O)C2CCC2)[C@@H](CO)O1,6,-7,9,0,0
CC1Cc2[nH]c(=S)[nH]c(=O)c2C(C(C)C)O1 (centres undefined),.,-27,-4,0,-1
CN(C)C(=O)c1cc2c(c(-c3cccc(C4=CCCC4)c3)n1)[C@H](CCO)N([S@@](=O)C(C)(C)C)C2,0,-51,12,-107,-6
C[C@@H]1CCCCO[C@H](CN(C)Cc2ccc(C(=O)O)cc2)[C@H](C)CN([C@@H](C)CO)C(=O)c2cc(NC(=O)c3ccncc3)ccc2O1,5,-1,6,101*,-4
Cc1ccccc1S(=O)(=O)N[C@@H]1CC[C@@H](CCn2cc(Cc3ccccc3)nn2)O[C@@H]1CO,4,-7,-12,0,5
CCOc1ccc(NC(=O)c2ccccc2NC(=O)CN2CCCCCC2)cc1,4,0,-2,-5,0
CCOC(=O)c1c(C)[nH]c(C(=O)COC(=O)/C=C/c2ccc3c(c2)OCO3)c1C,.,.,59*,.,.
